Test results reported in ChEMBL document CHEMBL1914412, “Molecular modeling study and synthesis of novel dicationic flexible triaryl guanidines and imidamides as antiprotozoal agents” (Eur J Med Chem, 2011).

What was measured:
[1] = Ratio of IC50 for compound to IC50 for pentamidine for rat L6 cells; format: cell-based; details: read-out: Ratio IC50
Nucleic Acid = assay: Binding affinity to poly(dA-dT) DNA assessed as change in melting temperature at compound/polynucleotide ratio 0.3 in MES10 buffer by spectrophotometry; format: nucleic-acid assay
[2] = Selectivity index, ratio of IC50 for Trypanosoma brucei rhodesiense STIB900 to IC50 for Plasmodium falciparum K1; format: functional
Plasmodium falciparum [3] = assay: Ratio of IC50 for pentamidine to IC50 for compound for Plasmodium falciparum K1; format: functional
L6 = assay: Cytotoxicity against rat L6 cells after 72 hrs by alamar blue staining-based microplate fluorometric analysis; format: cell-based; details: L6, 72 h
[4] = system: Trypanosoma brucei rhodesiense; assay: Antitrypanosomal activity against Trypanosoma brucei rhodesiense STIB900 after 72 hrs using alamar blue staining by microplate fluorometric analysis; format: functional, organism-based; details: STIB900, 72 h
Outline: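 STIB 900 trypanosome suspension with serial drug dilutions, 37 °C, 5% CO₂, 72 h; Alamar Blue added and incubation continued 2–4 h. Two independent runs, each in duplicate.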

Plasmodium falciparum [5] = assay: Antiplasmodial activity against Plasmodium falciparum K1 infected in human red blood cells assessed as [3H]hypoxanthine incorporation after 48 hrs by liquid scintillation counting; format: functional, organism-based

SMILES	ΔTm (Nucleic Acid) [°C]	IC50 [4] [nM]	IC50 (Plasmodium falciparum [5]) [nM]	selectivity ratio [1]	Ratio IC50 [2]	Ratio IC50 (Plasmodium falciparum [3])	IC50 (L6) [nM]
N=C(Nc1ccc(Oc2cccc(Oc3ccc(NC(=N)C4CCCCC4)cc3)c2)cc1)C1CCCCC1	0	395	307	1.9	1.3		3900
C/N=C(\N)Nc1ccc(Oc2cccc(Oc3ccc(N/C(N)=N/C)cc3)c2)cc1.Cl.Cl	0.1	318	21.5	22	14.8	2.2	45700
N=C(Nc1ccc(Oc2ccc(Oc3ccc(NC(=N)c4ccccc4)cc3)cc2)cc1)c1ccccc1	5	863	71.5	1.3	12.1		2800
CC(C)(C)c1ccc(C(=N)Nc2ccc(Oc3ccc(Oc4ccc(NC(=N)c5ccc(C(C)(C)C)cc5)cc4)cc3)cc2)cc1	0	400	60	0.71	6.7		1500
N=C(Nc1ccc(Oc2cccc(Oc3ccc(NC(=N)c4ccccc4)cc3)c2)cc1)c1ccccc1	2	1040	251	0.43	4.2		900
N=C(Nc1ccc(Oc2ccc(Oc3ccc(NC(=N)C4CCCCC4)cc3)cc2)cc1)C1CCCCC1	2.1	427	259	1.5	1.6		3100

Continued by falling IC50 [4], values first:

ΔTm (Nucleic Acid) [°C]	IC50 [4] [nM]	IC50 (Plasmodium falciparum [5]) [nM]	SMILES	selectivity ratio [1]	Ratio IC50 [2]	Ratio IC50 (Plasmodium falciparum [3])	IC50 (L6) [nM]
0	82300	4700	N=C(Nc1ccc(Oc2cccc(Oc3ccc(NC(=N)c4ccc(-c5ccccc5)cc4)cc3)c2)cc1)c1ccc(-c2ccccc2)cc1	4.3	17		9100
0	2780	627	CC(C)(C)c1ccc(C(=N)Nc2ccc(Oc3cccc(Oc4ccc(NC(=N)c5ccc(C(C)(C)C)cc5)cc4)c3)cc2)cc1	39	4.4		81400
0.1	612	63.3	N=C(Nc1ccc(Oc2ccc(Oc3ccc(NC(=N)c4ccc(-c5ccccc5)cc4)cc3)cc2)cc1)c1ccc(-c2ccccc2)cc1	60	9.6		> 120000
1.1	171	27	N=C(N)Nc1ccc(Oc2cccc(Oc3ccc(NC(=N)N)cc3)c2)cc1	5	6.3		10600
0	160	17.2	CC(C)/N=C(\N)Nc1ccc(Oc2ccc(Oc3ccc(N/C(N)=N/C(C)C)cc3)cc2)cc1.Cl.Cl	9.3	9.3	2.7	19600
0	155	38.2	CC(C)/N=C(\N)Nc1ccc(Oc2cccc(Oc3ccc(N/C(N)=N/C(C)C)cc3)c2)cc1.Cl.Cl	39	4.1	1.2	82100
0.8	155	14.1	C/N=C(/N)Nc1ccc(Oc2ccc(Oc3ccc(N/C(N)=N/C)cc3)cc2)cc1.Cl.Cl	27	11	3.3	57300
2.1	151	26.5	N=C(N)Nc1ccc(Oc2ccc(Oc3ccc(NC(=N)N)cc3)cc2)cc1	5.5	5.7		11600
